Source: ChEMBL document CHEMBL2176871, “Development of ligands at γ-aminobutyrric acid type A (GABAA) receptor subtype as new agents for pain relief” (Bioorg Med Chem, 2011)
Active and inactive are the calls of the source.

Columns and labels:
Mus musculus [1] = test: Antihyperalgesic activity Swiss albino mouse […] assessed as licking latency time at 30 mg/kg, po after 45 mins by hot plate test (reference value: 14.9 +/- 1.1 secs); assay type: functional
In short: (§1)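 Hot plate at 52.5 ± 0.1 °C in non-diabetic male Swiss mice. Latency to licking of fore or hind paws was timed before dosing and every 15 min up to 60 min after oral dosing. Mice with pretest latencies below 12 s or above 18 s were excluded. Cut-off was 45 s.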

Mus musculus [2] = test: Antihyperalgesic activity Swiss albino mouse […] assessed as licking latency time at 30 mg/kg, po after 60 mins by hot plate test (reference value: 14.9 +/- 1.1 secs); assay type: functional; in short: as §1
Rattus norvegicus [3] = test: Antinociceptive activity in Sprague-Dawley rat mononeuropathy pain model assessed as increase in injured paw pressure at 10 mg/kg, po after 30 mins by paw pressure test relative to non-treated control; assay type: functional
In short: (§2)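 Chronic constriction injury: loose ligatures placed on the common sciatic nerve under chloral hydrate; contralateral sham dissection. Tested 14 days after surgery. Paw pressure applied at 32 g/s; threshold taken as the force causing the first struggle; cut-off 250 g; pretest outliers (<40 g or >75 g) excluded. Oral dosing in 10 ml/kg; read at 15, 30 and 45 min; compared with a CMC-treated group.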

Mus musculus [4] = test: Antihyperalgesic activity against streptozotocin-induced hyperalgesia in Swiss albino mouse […] assessed as licking latency time at 30 mg/kg, po after 60 mins by hot plate test (reference value: 10.4 +/- 0.8 secs); assay type: functional
Rattus norvegicus [5] = test: Antinociceptive activity in Sprague-Dawley rat mononeuropathy pain model assessed as increase in injured paw pressure at 3 mg/kg, po after 45 mins by paw pressure test relative to non-treated control; assay type: functional; in short: as §2
Rattus norvegicus [6] = test: Toxicity in Sprague-Dawley rat mononeuropathy pain model assessed as effect on contralateral paw pressure at 10 mg/kg, po after 45 mins by paw pressure test; assay type: organism-based; parameters: dose 10 mg/kg, route oral; settings: in vivo, 0.75 h
In short: (§3)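 Same sciatic-ligation rat model, 14 days after surgery. Threshold measured on the non-operated contralateral hind paw by analgesimeter at 32 g/s; first-struggle endpoint; 250 g cut-off; pretest rats outside 40–75 g rejected. Compound given po in 10 ml/kg; readings at 15, 30 and 45 min.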

Rattus norvegicus [7] = test: Toxicity in Sprague-Dawley rat mononeuropathy pain model assessed as effect on contralateral paw pressure at 30 mg/kg, po after 30 mins by paw pressure test; assay type: organism-based; parameters: dose 30 mg/kg, route oral; settings: in vivo, 0.5 h; in short: as §3
Rattus norvegicus [8] = test: Toxicity in Sprague-Dawley rat mononeuropathy pain model assessed as effect on contralateral paw pressure at 3 mg/kg, po after 15 mins by paw pressure test; assay type: organism-based; parameters: dose 3 mg/kg, route oral; settings: in vivo, 0.25 h; in short: as §3
Mus musculus [9] = test: Anticonvulsant activity in Swiss albino mouse […] assessed as protection against intraperitoneally administered pentylenetetrazol-induced seizures at 30 mg/kg, po after 30 mins; assay type: functional
In short: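 Male Swiss albino mice. Compounds given po and PTZ 90 mg/kg injected 30 min later; PTZ was dissolved in 0.9% NaCl saline. Clonic generalized convulsions were recorded over 30 min. Each value is the mean of 10 mice. The methods give the PTZ route as s.c. and the table footnote gives it as ip.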

Rattus norvegicus [10] = test: Antinociceptive activity in Sprague-Dawley rat mononeuropathy pain model assessed as increase in injured paw pressure at 30 mg/kg, po after 15 mins by paw pressure test relative to non-treated control; assay type: functional; in short: as §2
Rattus norvegicus [11] = test: Toxicity in Sprague-Dawley rat mononeuropathy pain model assessed as effect on contralateral paw pressure at 30 mg/kg, po after 15 mins by paw pressure test; assay type: organism-based; parameters: dose 30 mg/kg, route oral; settings: in vivo, 0.25 h; in short: as §3
Rattus norvegicus [12] = test: Toxicity in Sprague-Dawley rat mononeuropathy pain model assessed as effect on contralateral paw pressure at 3 mg/kg, po after 45 mins by paw pressure test; assay type: organism-based; parameters: dose 3 mg/kg, route oral; settings: in vivo, 0.75 h; in short: as §3
Mus musculus [13] = test: Antihyperalgesic activity against streptozotocin-induced hyperalgesia in Swiss albino mouse […] assessed as licking latency time at 30 mg/kg, po after 30 mins by hot plate test (reference value: 10.4 +/- 0.8 secs); assay type: functional
Rattus norvegicus [14] = test: Toxicity in Sprague-Dawley rat mononeuropathy pain model assessed as effect on contralateral paw pressure at 3 mg/kg, po after 30 mins by paw pressure test; assay type: organism-based; parameters: dose 3 mg/kg, route oral; settings: in vivo, 0.5 h; in short: as §3
Rattus norvegicus [15] = test: Antinociceptive activity in Sprague-Dawley rat mononeuropathy pain model assessed as increase in injured paw pressure at 3 mg/kg, po after 15 mins by paw pressure test relative to non-treated control; assay type: functional; in short: as §2
Rattus norvegicus [16] = test: Toxicity in Sprague-Dawley rat mononeuropathy pain model assessed as effect on contralateral paw pressure at 10 mg/kg, po after 30 mins by paw pressure test; assay type: organism-based; parameters: dose 10 mg/kg, route oral; settings: in vivo, 0.5 h; in short: as §3
Mus musculus [17] = test: Antihyperalgesic activity Swiss albino mouse […] assessed as licking latency time at 30 mg/kg, po after 15 mins by hot plate test (reference value: 14.9 +/- 1.1 secs); assay type: functional; in short: as §1
Bos taurus = species on record: Bos taurus; test: Displacement of [3H]Ro151788 from GABA(A)/BzR in bovine cerebral cortex membrane at 10 uM; assay type: cell membranes
In short: (§4)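 Bovine cerebral cortex membranes in 50 mM Tris-citrate pH 7.4; [3H]flumazenil displacement. Compounds first tested at a fixed 10 µM; Ki determined only when inhibition exceeded 80%, using at least six concentrations. Five experiments run in triplicate; IC50 obtained by iterative curve fitting and converted to Ki with the Cheng–Prusoff equation.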

Mus musculus [18] = test: Anxiolytic-like activity in Swiss albino mouse at 10 mg/kg, po after 30 mins by light/dark box test; assay type: functional, organism-based; parameters: dose 10 mg/kg
In short: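 Male Swiss mice tested in a two-compartment light/dark box. Transfers between compartments and time spent in the lit side recorded. Compound given po 30 min before testing, in 10 ml/kg; flumazenil given i.p. for antagonism; 8 mice per group.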

Mus musculus [19] = test: Antihyperalgesic activity against streptozotocin-induced hyperalgesia in Swiss albino mouse […] assessed as licking latency time at 30 mg/kg, po after 15 mins by hot plate test (reference value: 10.4 +/- 0.8 secs); assay type: functional
Rattus norvegicus [20] = test: Antinociceptive activity in Sprague-Dawley rat mononeuropathy pain model assessed as increase in injured paw pressure at 30 mg/kg, po after 45 mins by paw pressure test relative to non-treated control; assay type: functional; in short: as §2
Rattus norvegicus [21] = test: Toxicity in Sprague-Dawley rat mononeuropathy pain model assessed as effect on contralateral paw pressure at 10 mg/kg, po after 15 mins by paw pressure test; assay type: organism-based; parameters: dose 10 mg/kg, route oral; settings: in vivo, 0.25 h; in short: as §3
[22] = Displacement of [3H]Ro151788 from GABA(A)/BzR in bovine cerebral cortex membrane; assay type: cell membranes, Bos taurus; in short: as §4
Mus musculus [23] = test: Antihyperalgesic activity against streptozotocin-induced hyperalgesia in Swiss albino mouse […] assessed as licking latency time at 30 mg/kg, po after 45 mins by hot plate test (reference value: 10.4 +/- 0.8 secs); assay type: functional
Rattus norvegicus [24] = test: Antinociceptive activity in Sprague-Dawley rat mononeuropathy pain model assessed as increase in injured paw pressure at 10 mg/kg, po after 15 mins by paw pressure test relative to non-treated control; assay type: functional; in short: as §2
Mus musculus [25] = test: Antihyperalgesic activity Swiss albino mouse […] assessed as licking latency time at 30 mg/kg, po after 30 mins by hot plate test (reference value: 14.9 +/- 1.1 secs); assay type: functional; in short: as §1
Mus musculus [26] = test: Analgesic activity in Swiss albino mouse abdominal constriction model assessed as decrease in number of acetic acid-induced writhing at 10 to 30 mg/kg, po after 30 mins; assay type: functional, organism-based; settings: Abdomen
In short: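 Male Swiss albino mice (23–30 g). Compounds given po in 1% CMC vehicle 30 min before the test. Acetic acid 0.6% injected i.p. at 10 ml/kg. Stretching movements were counted for 10 min, starting 5 min after the acetic acid injection. 8–15 mice per group.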

Rattus norvegicus [27] = test: Toxicity in Sprague-Dawley rat mononeuropathy pain model assessed as effect on contralateral paw pressure at 30 mg/kg, po after 45 mins by paw pressure test; assay type: organism-based; parameters: dose 30 mg/kg, route oral; settings: in vivo, 0.75 h; in short: as §3
Rattus norvegicus [28] = test: Antinociceptive activity in Sprague-Dawley rat mononeuropathy pain model assessed as increase in injured paw pressure at 30 mg/kg, po after 30 mins by paw pressure test relative to non-treated control; assay type: functional; in short: as §2
Rattus norvegicus [29] = test: Antinociceptive activity in Sprague-Dawley rat mononeuropathy pain model assessed as increase in injured paw pressure at 10 mg/kg, po after 45 mins by paw pressure test relative to non-treated control; assay type: functional; in short: as §2
Rattus norvegicus [30] = test: Antinociceptive activity in Sprague-Dawley rat mononeuropathy pain model assessed as increase in injured paw pressure at 3 mg/kg, po after 30 mins by paw pressure test relative to non-treated control; assay type: functional; in short: as §2

[O-][n+]1nc2c(I)cnn2c2cc(NCc3ccccc3)ccc21
Time (Mus musculus [1]): 15.8 s
Time (Mus musculus [2]): 16.3 s
Activity (Rattus norvegicus [3]): 44.8 g
Time (Mus musculus [4]): 17.9 s
Activity (Rattus norvegicus [5]): 31.2 g
Activity (Rattus norvegicus [6]): 61.2 g
Activity (Rattus norvegicus [7]): 58.9 g
Activity (Rattus norvegicus [8]): 62.3 g
Activity (Mus musculus [9]): 10%
Activity (Rattus norvegicus [10]): 46.4 g
Activity (Rattus norvegicus [11]): 61.7 g
Activity (Rattus norvegicus [12]): 60.7 g
Time (Mus musculus [13]): 16.4 s
Activity (Rattus norvegicus [14]): 59.5 g
Activity (Rattus norvegicus [15]): 41.4 g
Activity (Rattus norvegicus [16]): 61.5 g
Time (Mus musculus [17]): 16.3 s
inhibition (Bos taurus): > 80%
Activity (Mus musculus [18]): Active
Time (Mus musculus [19]): 16.6 s
Activity (Rattus norvegicus [20]): 38.1 g
Activity (Rattus norvegicus [21]): 64.8 g
Ki [22]: 0.109 nM
Time (Mus musculus [23]): 17.3 s
Activity (Rattus norvegicus [24]): 49.5 g
Time (Mus musculus [25]): 16.9 s
Activity (Mus musculus [26]): inactive
Activity (Rattus norvegicus [27]): 62.2 g
Activity (Rattus norvegicus [28]): 42.3 g
Activity (Rattus norvegicus [29]): 36.7 g
Activity (Rattus norvegicus [30]): 33.8 g
